From ChEMBL document CHEMBL1138515, “Synthesis and biological characterization of B-ring amino analogues of potent benzothiadiazine hepatitis C virus polymerase inhibitors” (J Med Chem, 2009)

How the values were obtained:
[1] = Oral bioavailability in Sprague-Dawley rat at 5 mg/kg; assay type: ADME, organism-based; conditions: in vivo
How it was run: (§1)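 Overnight-fasted Sprague-Dawley rats (n = 3) received a single 5 mg/kg iv or oral dose in DMSO/PEG400 (1:9, v/v). Mean concentrations were fitted multiexponentially. AUC₀₋ₜ was calculated by linear trapezoidal rule and extrapolated to infinity using Cₜ divided by the terminal rate constant.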

[2] = Inhibition of HCV1a H77 NS5B assessed as [3H]UTP incorporation into RNA by scintillation counting; design: species or system Hepatitis C virus (isolate H77)
How it was run: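 Two-fold serial inhibitor dilutions were preincubated for 15 min at room temperature with NS5B (genotype 1a H77 or genotype 1b BK, 20-50 nM) in 20 mM Tris-Cl pH 7.4, 2 mM MnCl₂, 1 mM DTT, 1 mM EDTA and 60-125 µM GTP. Reactions were started with 20 µM CTP, 20 µM ATP, 1 µM ³H-UTP, 5 nM template RNA and RNase inhibitor, then run 2-4 h at room temperature.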

[3] = Clearance in Sprague-Dawley rat at 5 mg/kg, iv; assay type: ADME, organism-based; design: dose 5 mg/kg, route intravenous; conditions: in vivo; how it was run: as §1
[4] = Half life in Sprague-Dawley rat at 5 mg/kg, iv; assay type: ADME, organism-based; design: dose 5 mg/kg, route intravenous; conditions: in vivo; how it was run: as §1
[5] = AUC (0 to infinity) in Sprague-Dawley rat at 5 mg/kg, po; assay type: ADME, organism-based; design: time infinity, dose 5 mg/kg, route oral; conditions: plasma; how it was run: as §1
[6] = Cmax in Sprague-Dawley rat at 5 mg/kg, po; assay type: ADME, organism-based; design: dose 5 mg/kg, route oral; conditions: in vivo; how it was run: as §1
[7] = biological target: Genome polyprotein (Hepatitis C virus genotype 1b (isolate Con1) (HCV), UniProt Q9WMX2); assay: Inhibition of HCV1b Con1 NS5B assessed as [3H]UTP incorporation into RNA by scintillation counting
Sequence of Genome polyprotein (Q9WMX2 2420-3010 limits assumed): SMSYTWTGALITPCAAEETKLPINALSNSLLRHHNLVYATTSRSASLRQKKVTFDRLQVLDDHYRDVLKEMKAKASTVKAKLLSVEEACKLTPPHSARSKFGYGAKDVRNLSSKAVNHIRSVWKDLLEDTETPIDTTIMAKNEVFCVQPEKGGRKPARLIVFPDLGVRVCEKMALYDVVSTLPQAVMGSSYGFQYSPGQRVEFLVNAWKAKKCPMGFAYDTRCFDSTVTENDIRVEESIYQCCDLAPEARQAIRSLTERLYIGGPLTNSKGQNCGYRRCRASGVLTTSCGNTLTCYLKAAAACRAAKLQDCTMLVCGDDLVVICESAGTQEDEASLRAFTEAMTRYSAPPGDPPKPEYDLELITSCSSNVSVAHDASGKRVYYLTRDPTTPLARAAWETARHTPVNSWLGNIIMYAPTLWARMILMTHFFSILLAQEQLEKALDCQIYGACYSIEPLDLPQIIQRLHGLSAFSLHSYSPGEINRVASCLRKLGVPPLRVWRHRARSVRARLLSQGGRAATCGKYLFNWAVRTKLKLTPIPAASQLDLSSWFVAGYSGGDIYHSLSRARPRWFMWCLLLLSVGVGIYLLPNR

[8] = test system: Hepatitis C virus; assay: Antiviral activity against HCV1a H77 infected in human Huh7 cells assessed as inhibition viral subgenomic replication; assay type: functional, organism-based, Hepacivirus hominis; conditions: genotype 1a H77, Huh-7
How it was run: (§2)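 Stable luciferase-reporter subgenomic replicon Huh-7 lines (1a H77; 1b Con1) were seeded at 5000 cells/well in DMEM with 5% FBS. The next day an eight-point half-log dilution series was added from DMSO stocks. After 3 days the cells were lysed, luciferin was added and luminescence was read. EC₅₀ came from percent inhibition of replication at each concentration.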

[9] = test system: Hepatitis C virus; assay: Antiviral activity against HCV1b Con1 infected in human Huh7 cells assessed as inhibition viral subgenomic replication; assay type: functional, organism-based, Hepacivirus hominis; conditions: isolate Con1, Huh-7; how it was run: as §2
[10] = test system: Hepatitis C virus; assay: Antiviral activity against HCV1b Con1 infected in human Huh7 cells assessed as inhibition viral subgenomic replication […]; assay type: functional, organism-based, Hepacivirus hominis; conditions: isolate Con1, Huh-7
[11] = Drug level in Sprague-Dawley rat liver at 5 mg/kg, po after 1 hr; assay type: ADME, organism-based; design: dose 5 mg/kg, route oral; conditions: read-out: Drug uptake
How it was run: (§3)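 Sprague-Dawley rats were given 5 mg/kg orally in DMSO/PEG400 (1:9, v/v). Separate animals were sampled for liver and plasma at 1, 6 and 12 h. Drug in liver (µg/g) and in plasma was measured by LC-MS, and liver/plasma ratios were taken at each time.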

[12] = Drug level in Sprague-Dawley rat liver at 5 mg/kg, po after 6 hrs; assay type: ADME, organism-based; design: dose 5 mg/kg, route oral; conditions: read-out: Drug uptake; how it was run: as §3
[13] = Drug level in Sprague-Dawley rat liver at 5 mg/kg, po after 12 hrs; assay type: ADME, organism-based; design: dose 5 mg/kg, route oral; conditions: read-out: Drug uptake; how it was run: as §3
[14] = Ratio of drug level in liver to plasma of Sprague-Dawley rat at 5 mg/kg, po after 1 hr; assay type: ADME, organism-based; design: dose 5 mg/kg, route oral; conditions: liver and plasma; how it was run: as §3
[15] = Ratio of drug level in liver to plasma of Sprague-Dawley rat at 5 mg/kg, po after 6 hrs; assay type: ADME, organism-based; design: dose 5 mg/kg, route oral; conditions: liver and plasma; how it was run: as §3
[16] = Ratio of drug level in liver to plasma of Sprague-Dawley rat at 5 mg/kg, po after 12 hrs; assay type: ADME, organism-based; design: dose 5 mg/kg, route oral; conditions: liver and plasma; how it was run: as §3
[17] = test system: Hepatitis C virus; assay: Antiviral activity against HCV1a H77 assessed as inhibition of viral replication by cell-based replicon assay; assay type: functional, organism-based, Hepacivirus hominis; conditions: genotype 1a H77; how it was run: as §2

In the case of `Cc1cccc(C)c1CN[C@]1(CCC(C)(C)C)C(=O)C(C2=NS(=O)(=O)c3cc(NS(C)(=O)=O)ccc3N2)=C(O)c2ccccc21`, the bioavailability [1] is reported as 55.9%, the IC50 [2] is reported as 0.016 µM and the clearance [3] is reported as 0.7 L/h/kg. The half-life [4] was 3.1 h, the AUC(0-inf) [5] was 4.21 µg·h/mL and the Cmax [6] was 0.62 µg/mL. For the same compound, the IC50 [7] was 0.019 µM, the EC50 [8] was 0.01 µM and the EC50 [9] was 0.006 µM. For the same compound, the EC50 [10] was 0.27 µM, the concentration at 1 h [11] was 5860 ng/g and the concentration at 6 h [12] was 4360 ng/g. It also gave a concentration at 12 h [13] of 2110 ng/g, a Kp at 1 h [14] of 12 and a Kp at 6 h [15] of 15. It also gave a Kp at 12 h [16] of 11.

In the case of `COc1ccc(OC)c(CNC2(CCC(C)(C)C)C(=O)C(C3=NS(=O)(=O)c4cc(NS(C)(=O)=O)ccc4N3)=C(O)c3ccccc32)c1` (centres undefined), the IC50 [2] is reported as 0.01 µM and the EC50 [17] is reported as 0.015 µM.

In the case of `Cc1ccc(CNC2(CCC(C)(C)C)C(=O)C(C3=NS(=O)(=O)c4cc(NS(C)(=O)=O)ccc4N3)=C(O)c3ccccc32)cn1` (centres undefined), the bioavailability [1] is reported as 0%, the IC50 [2] is reported as 0.014 µM and the EC50 [17] is reported as 0.011 µM. The clearance [3] was 5.9 L/h/kg and the half-life [4] was 0.5 h.

For `CC(C)(C)CCC1(NCc2cccnc2)C(=O)C(C2=NS(=O)(=O)c3cc(NS(C)(=O)=O)ccc3N2)=C(O)c2ccccc21` (centres undefined), the IC50 [2] was 0.01 µM and the EC50 [17] was 0.015 µM.

`COc1cccc(CNC2(CCC(C)C)C(=O)C(C3=NS(=O)(=O)c4cc(NS(C)(=O)=O)ccc4N3)=C(O)c3ccccc32)c1` (centres undefined) gave an IC50 [2] of 0.014 µM and an EC50 [17] of 0.038 µM.

With `CC(C)(C)CCC1(NCc2ccccc2C(F)(F)F)C(=O)C(C2=NS(=O)(=O)c3cc(NS(C)(=O)=O)ccc3N2)=C(O)c2ccccc21` (centres undefined) the IC50 [2] was 0.033 µM and the EC50 [17] was 0.035 µM.

Work on `COc1ccccc1CNC1(CCC(C)(C)C)C(=O)C(C2=NS(=O)(=O)c3cc(NS(C)(=O)=O)ccc3N2)=C(O)c2ccccc21` (centres undefined) yielded a bioavailability [1] of 48%, an IC50 [2] of 0.015 µM and an EC50 [17] of 0.006 µM. It also gave a clearance [3] of 1.5 L/h/kg, a half-life [4] of 3.2 h and an AUC(0-inf) [5] of 1.6 µg·h/mL. For the same compound, the Cmax [6] was 0.4 µg/mL.

Work on `CC(C)CCC1(NCc2ccccc2)C(=O)C(C2=NS(=O)(=O)c3cc(NS(C)(=O)=O)ccc3N2)=C(O)c2ccccc21` (centres undefined) yielded an IC50 [2] of 0.019 µM and an EC50 [17] of 0.034 µM.

For `CC(C)(C)CCC1(NCc2ccc3ccccc3c2)C(=O)C(C2=NS(=O)(=O)c3cc(NS(C)(=O)=O)ccc3N2)=C(O)c2ccccc21` (centres undefined), the bioavailability [1] was 28.1%, the IC50 [2] was 0.023 µM and the EC50 [17] was 0.016 µM. For the same compound, the clearance [3] was 1.4 L/h/kg, the half-life [4] was 2.2 h and the AUC(0-inf) [5] was 1.02 µg·h/mL. For the same compound, the Cmax [6] was 0.18 µg/mL.

For `CC(C)(C)CCC1(NCc2ccccc2)C(=O)C(C2=NS(=O)(=O)c3cc(NS(C)(=O)=O)ccc3N2)=C(O)c2ccccc21` (centres undefined), the IC50 [2] was 0.017 µM and the EC50 [17] was 0.01 µM.

With `CC(C)(C)CCC1(NCc2ccc(C#N)cc2)C(=O)C(C2=NS(=O)(=O)c3cc(NS(C)(=O)=O)ccc3N2)=C(O)c2ccccc21` (centres undefined) the IC50 [2] was 0.013 µM and the EC50 [17] was 0.017 µM.

In the case of `CON[C@]1(CCC(C)C)C(=O)C(C2=NS(=O)(=O)c3cc(NS(C)(=O)=O)ccc3N2)=C(O)c2ccccc21`, the bioavailability [1] is reported as 34.1%, the IC50 [2] is reported as 0.006 µM and the EC50 [17] is reported as 0.012 µM. It also gave a clearance [3] of 2.7 L/h/kg, a half-life [4] of 0.6 h and an AUC(0-inf) [5] of 0.35 µg·h/mL.

Work on `CC(C)CC[C@@]1(N)C(=O)C(C2=NS(=O)(=O)c3cc(NS(C)(=O)=O)ccc3N2)=C(O)c2ccccc21` yielded a bioavailability [1] of 0%, an IC50 [2] of 0.004 µM and an EC50 [17] of 0.037 µM. It also gave a clearance [3] of 2.12 L/h/kg and a half-life [4] of 0.3 h.

Compound `CONC1(CCC(C)C)C(=O)C(C2=NS(=O)(=O)c3cc(NS(C)(=O)=O)ccc3N2)=C(O)c2ccccc21` (centres undefined) has an IC50 [2] of 0.01 µM and an EC50 [17] of 0.016 µM.

With `CC(C)CCC1(NC(N)=O)C(=O)C(C2=NS(=O)(=O)c3cc(NS(C)(=O)=O)ccc3N2)=C(O)c2ccccc21` (centres undefined) the IC50 [2] was 0.027 µM and the EC50 [17] was 0.576 µM.

For `CC(C)CCC1(N)C(=O)C(C2=NS(=O)(=O)c3cc(NS(C)(=O)=O)ccc3N2)=C(O)c2ccccc21` (centres undefined), the IC50 [2] was 0.012 µM and the EC50 [17] was 0.029 µM.

In the case of `CC(C)CCC1(NS(C)(=O)=O)C(=O)C(C2=NS(=O)(=O)c3cc(NS(C)(=O)=O)ccc3N2)=C(O)c2ccccc21` (centres undefined), the IC50 [2] is reported as 0.024 µM and the EC50 [17] is reported as 0.069 µM.

`CON(C(C)=O)C1(CCC(C)C)C(=O)C(C2=NS(=O)(=O)c3cc(NS(C)(=O)=O)ccc3N2)=C(O)c2ccccc21` (centres undefined) gave an IC50 [2] of 0.083 µM.
